{
  "source": "ChEMBL document CHEMBL3352559",
  "about": "“Synthesis and pharmacological investigation of aralkyl diamine derivatives as potential triple reuptake inhibitors” (Eur J Med Chem, 2014)",
  "key": {"[1]": {"target": "Kappa-type opioid receptor (Homo sapiens) (UniProt P41145)", "sequence (P41145 whole entry)": "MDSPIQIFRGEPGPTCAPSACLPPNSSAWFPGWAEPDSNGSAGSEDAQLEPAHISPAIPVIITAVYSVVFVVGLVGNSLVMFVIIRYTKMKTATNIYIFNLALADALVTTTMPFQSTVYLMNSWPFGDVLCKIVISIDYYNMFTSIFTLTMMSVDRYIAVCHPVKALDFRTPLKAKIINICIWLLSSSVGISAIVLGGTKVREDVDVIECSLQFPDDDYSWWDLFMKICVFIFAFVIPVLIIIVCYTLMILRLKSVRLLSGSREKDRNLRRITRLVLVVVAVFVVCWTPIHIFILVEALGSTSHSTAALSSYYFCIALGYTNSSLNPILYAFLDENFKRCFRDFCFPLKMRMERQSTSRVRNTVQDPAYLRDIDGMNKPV", "assay": "Displacement of [3H]U69593 from human kappa opioid receptor at 10 uM relative to control", "in_short": "(§1)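 Outsourced CNS receptor panel (55 binding assays); compound tested at 10 μM in primary radioligand binding; specific binding inhibition expressed relative to control, with >50% inhibition taken as a significant effect.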"}, "[2]": {"assay": "Ratio of drug level in Sprague-Dawley rat brain to plasma at 0.5 mg/kg iv after 2 hrs", "assay_type": "ADME, organism-based", "design": "dose 0.5 mg/kg, route intravenous", "conditions": "read-out: BPR"}, "[3]": {"target": "Sodium-dependent serotonin transporter (Homo sapiens, UniProt P31645)", "sequence (P31645 whole entry)": "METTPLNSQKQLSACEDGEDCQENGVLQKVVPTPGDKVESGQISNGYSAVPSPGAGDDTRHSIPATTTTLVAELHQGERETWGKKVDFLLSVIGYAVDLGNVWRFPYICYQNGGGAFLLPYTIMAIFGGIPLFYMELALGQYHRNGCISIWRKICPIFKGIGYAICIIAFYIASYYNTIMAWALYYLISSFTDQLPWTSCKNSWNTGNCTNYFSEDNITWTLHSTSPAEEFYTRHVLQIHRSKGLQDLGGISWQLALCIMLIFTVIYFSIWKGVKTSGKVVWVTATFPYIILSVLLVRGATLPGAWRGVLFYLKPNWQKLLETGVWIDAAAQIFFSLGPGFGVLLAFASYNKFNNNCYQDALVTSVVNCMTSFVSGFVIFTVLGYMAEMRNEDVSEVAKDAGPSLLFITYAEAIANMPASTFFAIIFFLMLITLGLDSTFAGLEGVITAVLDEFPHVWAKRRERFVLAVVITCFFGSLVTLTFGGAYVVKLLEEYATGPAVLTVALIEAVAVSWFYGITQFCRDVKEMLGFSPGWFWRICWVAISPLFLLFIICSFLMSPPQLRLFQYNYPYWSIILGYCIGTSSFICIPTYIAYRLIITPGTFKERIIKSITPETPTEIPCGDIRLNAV", "assay": "Inhibition of [3H]-serotonin uptake in human SERT expressed in HEK293 cells by scintillation counting", "assay_type": "cell-based"}, "[4]": {"target": "Muscarinic acetylcholine receptor M1 (Homo sapiens) (UniProt P11229)", "sequence (P11229 whole entry)": "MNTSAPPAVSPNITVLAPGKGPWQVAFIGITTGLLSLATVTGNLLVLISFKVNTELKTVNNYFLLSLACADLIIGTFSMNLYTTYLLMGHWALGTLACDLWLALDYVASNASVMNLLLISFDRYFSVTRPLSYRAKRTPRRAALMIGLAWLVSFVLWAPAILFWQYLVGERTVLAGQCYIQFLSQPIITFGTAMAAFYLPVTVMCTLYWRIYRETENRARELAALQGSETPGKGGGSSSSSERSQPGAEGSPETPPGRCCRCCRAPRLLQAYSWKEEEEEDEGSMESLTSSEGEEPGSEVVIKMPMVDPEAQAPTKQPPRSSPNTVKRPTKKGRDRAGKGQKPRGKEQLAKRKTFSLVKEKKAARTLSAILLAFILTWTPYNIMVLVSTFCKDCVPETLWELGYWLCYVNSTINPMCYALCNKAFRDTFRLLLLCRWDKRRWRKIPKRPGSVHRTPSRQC", "assay": "Displacement of [3H]pirenzepine from human muscarinic M1 receptor at 10 uM relative to control", "in_short": "as §1"}, "[5]": {"assay": "Drug uptake in Sprague-Dawley rat plasma at 0.5 mg/kg iv after 4 hrs", "assay_type": "ADME, organism-based", "design": "dose 0.5 mg/kg, route intravenous", "in_short": "(§2)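 Male SD rats, fasted overnight until 6 h post-dose; single 0.5 mg/kg femoral-vein injection; blood drawn into heparin at 5, 15, 30 min, 1, 2 and 4 h; plasma stored at -40 °C; drug levels by LC/MS/MS; noncompartmental parameters.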"}, "[6]": {"assay": "Ratio of drug level in Sprague-Dawley rat brain to plasma at 0.5 mg/kg iv after 0.50 hrs", "assay_type": "ADME, organism-based", "design": "dose 0.5 mg/kg, route intravenous", "conditions": "read-out: BPR"}, "Rattus norvegicus [7]": {"tested_on": "Rattus norvegicus", "assay": "Antidepressant activity in rat assessed as reduction in immobility time at 10 mg/kg, po by forced swimming test relative to control", "assay_type": "functional", "in_short": "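Male rats dosed orally at 5, 10 or 20 mg/kg alongside vehicle and venlafaxine 30 mg/kg PO groups. 1 h post-dose, each rat placed in a glass cylinder (40 cm × 18 cm) holding 15 cm of 25 ± 1 °C water. Immobility time recorded over a 6 min trial; significant main effects followed by post hoc Fisher's test.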"}, "[8]": {"target": "Substance-K receptor (Homo sapiens) (UniProt P21452)", "sequence (P21452 whole entry)": "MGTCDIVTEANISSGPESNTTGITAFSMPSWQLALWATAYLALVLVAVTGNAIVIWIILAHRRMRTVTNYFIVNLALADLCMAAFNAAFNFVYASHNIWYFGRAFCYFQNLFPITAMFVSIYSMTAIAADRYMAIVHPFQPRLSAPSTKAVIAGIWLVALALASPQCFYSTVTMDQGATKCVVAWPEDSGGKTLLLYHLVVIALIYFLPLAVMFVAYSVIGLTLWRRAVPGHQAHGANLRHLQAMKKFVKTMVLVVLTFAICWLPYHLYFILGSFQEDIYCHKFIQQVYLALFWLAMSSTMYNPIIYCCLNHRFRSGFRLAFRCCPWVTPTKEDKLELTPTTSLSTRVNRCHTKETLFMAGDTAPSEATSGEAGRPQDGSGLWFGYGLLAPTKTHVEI", "assay": "Displacement of [125I]NKA from human NK2 receptor at 10 uM relative to control", "in_short": "(§3)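 Outsourced CNS panel of 55 receptor binding assays run by Cerep. Compound tested at 10 μM, the default primary-binding concentration, with inhibition expressed relative to control. Inhibition above 50% taken as a significant effect.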"}, "Salmonella typhimurium [9]": {"tested_on": "Salmonella typhimurium", "assay": "Mutagenic activity in Salmonella typhimurium TA98 assessed as number of reversion mutation at 100 ug/plate", "assay_type": "toxicity, organism-based", "conditions": "salmonella enterica subsp. enterica serovar typhimurium", "in_short": "(§4)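 Ames reversion test in Salmonella typhimurium TA98 and TA100, with and without rat liver S9 metabolic activation. Compound was dissolved in DMSO and added at 3–5000 μg/plate. Each dose, vehicle and positive control was plated in triplicate, and revertant colonies were counted.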"}, "[10]": {"target": "Sodium-dependent dopamine transporter (Homo sapiens, UniProt Q01959)", "sequence (Q01959 whole entry)": "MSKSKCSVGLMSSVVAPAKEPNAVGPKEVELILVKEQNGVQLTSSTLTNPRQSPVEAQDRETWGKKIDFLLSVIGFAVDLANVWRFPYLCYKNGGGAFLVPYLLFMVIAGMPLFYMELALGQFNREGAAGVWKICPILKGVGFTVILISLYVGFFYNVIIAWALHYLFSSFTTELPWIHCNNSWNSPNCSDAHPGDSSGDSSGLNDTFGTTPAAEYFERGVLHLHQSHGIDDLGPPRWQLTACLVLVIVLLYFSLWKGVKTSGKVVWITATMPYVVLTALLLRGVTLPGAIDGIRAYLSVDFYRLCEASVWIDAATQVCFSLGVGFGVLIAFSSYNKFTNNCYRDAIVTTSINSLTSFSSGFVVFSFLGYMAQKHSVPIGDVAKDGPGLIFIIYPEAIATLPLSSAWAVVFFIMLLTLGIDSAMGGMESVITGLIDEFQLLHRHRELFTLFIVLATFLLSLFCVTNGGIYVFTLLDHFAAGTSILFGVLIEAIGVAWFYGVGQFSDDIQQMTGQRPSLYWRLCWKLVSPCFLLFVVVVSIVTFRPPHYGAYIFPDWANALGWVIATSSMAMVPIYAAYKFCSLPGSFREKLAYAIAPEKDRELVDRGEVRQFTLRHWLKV", "assay": "Displacement of [3H]BTCP from human DAT at 10 uM relative to control", "in_short": "as §3"}, "[11]": {"assay": "Drug uptake in Sprague-Dawley rat brain at 0.5 mg/kg ip after 1 hrs"}, "[12]": {"assay": "AUC (0 to infinity) in Sprague-Dawley rat at 2 mg/kg, po", "assay_type": "ADME, organism-based", "design": "dose 2 mg/kg, route oral, time infinity", "conditions": "plasma", "in_short": "(§5)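 Male SD rats, fasted overnight until 6 h post-dose. PO group received single 2 mg/kg with heparinized blood sampled at 5, 15, 30 min, 1, 2, 4, 8, 24 h. IV group received single 0.5 mg/kg via femoral vein with sampling at 5, 15, 30 min, 1, 2, 4 h. Plasma stored at -40 °C, quantified by LC/MS/MS; 24 rats per group.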"}, "[13]": {"assay": "Elimination half life in Sprague-Dawley rat at 2 mg/kg, po", "assay_type": "ADME, organism-based", "design": "dose 2 mg/kg, route oral", "conditions": "in vivo, read-out: beta t1/2 (converted)"}, "Salmonella typhimurium [14]": {"tested_on": "Salmonella typhimurium", "assay": "Mutagenic activity in Salmonella typhimurium TA100 assessed as number of reversion mutation at 300 ug/plate", "assay_type": "toxicity, organism-based", "conditions": "salmonella enterica subsp. enterica serovar typhimurium", "in_short": "as §4"}, "[15]": {"target": "Prostaglandin E2 receptor EP4 subtype (Homo sapiens) (UniProt P35408)", "sequence (P35408 whole entry)": "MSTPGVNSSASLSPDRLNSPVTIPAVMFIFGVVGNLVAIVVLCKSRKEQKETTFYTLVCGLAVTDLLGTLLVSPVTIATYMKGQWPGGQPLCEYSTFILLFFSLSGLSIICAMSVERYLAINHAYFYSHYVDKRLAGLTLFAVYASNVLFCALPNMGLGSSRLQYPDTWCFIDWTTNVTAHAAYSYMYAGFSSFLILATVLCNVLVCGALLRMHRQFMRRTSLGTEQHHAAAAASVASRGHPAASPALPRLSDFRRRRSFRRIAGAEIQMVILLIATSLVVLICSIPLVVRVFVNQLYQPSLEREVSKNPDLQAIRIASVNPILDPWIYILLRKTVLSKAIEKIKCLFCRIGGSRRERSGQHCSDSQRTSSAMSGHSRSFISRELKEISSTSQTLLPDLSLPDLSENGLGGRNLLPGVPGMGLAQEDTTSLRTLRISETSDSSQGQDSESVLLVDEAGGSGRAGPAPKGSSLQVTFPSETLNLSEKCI", "assay": "Displacement of [3H]PGE2 from human EP4 receptor at 10 uM relative to control", "in_short": "as §3"}, "[16]": {"target": "Histamine H2 receptor (Homo sapiens) (UniProt P25021)", "sequence (P25021 whole entry)": "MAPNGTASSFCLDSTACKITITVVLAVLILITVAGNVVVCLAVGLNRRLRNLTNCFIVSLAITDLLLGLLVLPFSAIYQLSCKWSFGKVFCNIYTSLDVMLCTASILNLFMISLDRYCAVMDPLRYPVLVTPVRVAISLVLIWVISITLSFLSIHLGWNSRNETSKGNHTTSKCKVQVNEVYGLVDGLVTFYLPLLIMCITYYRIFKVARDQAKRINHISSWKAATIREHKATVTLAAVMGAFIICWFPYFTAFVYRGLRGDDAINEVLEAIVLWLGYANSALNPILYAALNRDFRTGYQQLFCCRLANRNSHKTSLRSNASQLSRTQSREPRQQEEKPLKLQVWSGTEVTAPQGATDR", "assay": "Displacement of [125I]APT from human histamine H2 receptor at 10 uM relative to control", "in_short": "as §3"}, "[17]": {"assay": "Elimination half life in Sprague-Dawley rat at 0.5 mg/kg, iv", "assay_type": "ADME, organism-based", "design": "dose 0.5 mg/kg, route intravenous", "conditions": "in vivo, read-out: beta t1/2 (converted)", "in_short": "as §2"}, "[18]": {"target": "Melanocortin receptor 4 (Homo sapiens) (UniProt P32245)", "assay": "Displacement of [125I] NDP-alpha-MSH from human MC4 receptor at 10 uM relative to control", "in_short": "as §3"}, "[19]": {"target": "Melatonin receptor type 1A (Homo sapiens) (UniProt P48039)", "assay": "Displacement of 2-[125I]iodomelatonin from human melatonin MT1 receptor at 10 uM relative to control", "in_short": "as §3"}, "[20]": {"target": "C-X-C chemokine receptor type 2 (Homo sapiens) (UniProt P25025)", "assay": "Displacement of [125I]IL-8 from CXCR2 receptor (unknown origin) at 10 uM relative to control", "in_short": "as §3"}, "[21]": {"assay": "Cmax in Sprague-Dawley rat at 0.5 mg/kg, iv", "assay_type": "ADME, organism-based", "design": "dose 0.5 mg/kg, route intravenous", "conditions": "in vivo", "in_short": "as §5"}, "[22]": {"assay": "AUC (0 to time) in Sprague-Dawley rat at 2 mg/kg, po", "assay_type": "ADME, organism-based", "design": "dose 2 mg/kg, route oral", "conditions": "plasma", "in_short": "as §5"}, "[23]": {"target": "Type-1 angiotensin II receptor (Homo sapiens) (UniProt P30556)", "sequence (P30556 whole entry)": "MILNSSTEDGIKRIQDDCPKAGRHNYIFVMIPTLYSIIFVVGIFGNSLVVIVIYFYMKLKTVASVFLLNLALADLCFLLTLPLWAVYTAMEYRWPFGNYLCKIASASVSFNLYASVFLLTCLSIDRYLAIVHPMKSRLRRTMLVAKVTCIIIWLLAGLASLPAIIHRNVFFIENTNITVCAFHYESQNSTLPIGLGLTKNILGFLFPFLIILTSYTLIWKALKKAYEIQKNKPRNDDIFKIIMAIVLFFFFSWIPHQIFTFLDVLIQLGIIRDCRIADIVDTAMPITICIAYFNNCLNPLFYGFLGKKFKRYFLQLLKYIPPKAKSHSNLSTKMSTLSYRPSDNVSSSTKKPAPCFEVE", "assay": "Displacement of [125I][Sar1,Ile8]-ATII from human angiotensin AT1 receptor at 10 uM relative to control", "in_short": "as §3"}, "Salmonella typhimurium [24]": {"tested_on": "Salmonella typhimurium", "assay": "Mutagenic activity in Salmonella typhimurium TA100 assessed as number of reversion mutation at 1000 ug/plate", "assay_type": "toxicity, organism-based", "conditions": "salmonella enterica subsp. enterica serovar typhimurium", "in_short": "as §4"}, "[25]": {"assay": "Acute toxicity in KM mouse assessed as survival at 450 mg/kg, po up to 14 days (reference value: 100%)", "assay_type": "organism-based", "design": "dose 450 mg/kg, route oral", "conditions": "in vivo"}, "[26]": {"target": "Delta-type opioid receptor (Homo sapiens) (UniProt P41143)", "sequence (P41143 whole entry)": "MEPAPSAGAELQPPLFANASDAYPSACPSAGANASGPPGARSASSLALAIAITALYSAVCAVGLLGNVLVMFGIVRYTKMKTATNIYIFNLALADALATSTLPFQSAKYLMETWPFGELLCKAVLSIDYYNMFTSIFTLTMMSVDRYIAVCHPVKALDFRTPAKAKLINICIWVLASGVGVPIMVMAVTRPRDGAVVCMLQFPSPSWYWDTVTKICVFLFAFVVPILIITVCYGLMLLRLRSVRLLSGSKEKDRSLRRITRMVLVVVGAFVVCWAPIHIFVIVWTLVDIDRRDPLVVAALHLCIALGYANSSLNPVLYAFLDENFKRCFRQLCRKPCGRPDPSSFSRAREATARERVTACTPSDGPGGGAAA", "assay": "Displacement of [3H] DADLE from human delta opioid receptor at 10 uM relative to control", "in_short": "as §3"}, "[27]": {"target": "5-hydroxytryptamine receptor 7 (Homo sapiens) (UniProt P34969)", "sequence (P34969 whole entry)": "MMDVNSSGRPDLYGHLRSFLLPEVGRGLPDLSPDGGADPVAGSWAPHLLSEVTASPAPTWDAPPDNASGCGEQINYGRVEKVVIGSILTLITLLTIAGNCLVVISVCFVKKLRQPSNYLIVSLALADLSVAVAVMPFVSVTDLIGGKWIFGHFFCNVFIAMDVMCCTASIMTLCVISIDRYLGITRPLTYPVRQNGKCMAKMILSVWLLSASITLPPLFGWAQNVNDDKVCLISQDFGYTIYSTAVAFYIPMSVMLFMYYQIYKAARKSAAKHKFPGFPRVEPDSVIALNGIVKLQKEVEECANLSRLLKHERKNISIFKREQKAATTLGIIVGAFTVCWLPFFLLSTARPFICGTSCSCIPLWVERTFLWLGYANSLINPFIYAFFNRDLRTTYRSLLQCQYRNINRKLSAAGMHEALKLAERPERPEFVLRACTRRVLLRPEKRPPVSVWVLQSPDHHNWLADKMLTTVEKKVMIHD", "assay": "Displacement of [3H]LSD from human 5-HT7 receptor at 10 uM relative to control", "in_short": "as §3"}, "[28]": {"assay": "Drug uptake in Sprague-Dawley rat plasma at 0.5 mg/kg iv after 1 hrs", "assay_type": "ADME, organism-based", "design": "dose 0.5 mg/kg, route intravenous", "in_short": "as §2"}, "[29]": {"target": "Adenosine receptor A3 (Homo sapiens) (UniProt P0DMS8)", "sequence (P0DMS8 whole entry)": "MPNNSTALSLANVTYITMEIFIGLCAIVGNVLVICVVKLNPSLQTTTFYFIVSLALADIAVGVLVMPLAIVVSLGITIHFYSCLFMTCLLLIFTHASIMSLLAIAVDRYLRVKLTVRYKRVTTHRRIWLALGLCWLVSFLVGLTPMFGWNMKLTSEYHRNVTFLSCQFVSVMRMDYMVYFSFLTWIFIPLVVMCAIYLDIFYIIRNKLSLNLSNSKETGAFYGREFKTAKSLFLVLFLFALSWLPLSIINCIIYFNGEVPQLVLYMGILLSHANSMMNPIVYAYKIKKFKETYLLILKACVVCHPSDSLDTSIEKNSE", "assay": "Displacement of [3H]ABMECA from human adenosine A3 receptor at 10 uM relative to control", "in_short": "as §3"}, "Rattus norvegicus [30]": {"tested_on": "Rattus norvegicus", "assay": "Toxicity in rat assessed as effect on locomotion at 20 mg/kg, po after 60 mins by spontaneous locomotor test", "assay_type": "organism-based", "design": "dose 20 mg/kg, route oral", "conditions": "in vivo, 1 h", "in_short": "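Rats dosed orally at 20 mg/kg, with vehicle and venlafaxine 30 mg/kg PO as controls; 60 min later placed singly in novel 40×40×50 cm cages under dim light with sound attenuation; activity recorded automatically in 5 min bins over 30 min; mean ± SEM.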"}, "[31]": {"assay": "Ratio of drug level in Sprague-Dawley rat brain to plasma at 0.5 mg/kg iv after 0.08 hrs", "assay_type": "ADME, organism-based", "design": "dose 0.5 mg/kg, route intravenous", "conditions": "read-out: BPR"}, "[32]": {"target": "Cannabinoid receptor 1 (Homo sapiens) (UniProt P21554)", "assay": "Displacement of [3H]-CP55940 from human CB1 receptor at 10 uM relative to control", "in_short": "as §3"}},
  "data": [
    {"smiles": "CN(C)CCC(c1ccc(Cl)c(Cl)c1)N1CCOCC1", "note": "(configuration not stated)", "values": [
      {"measurement": "inhibition", "setting": "[1]", "value": 11.2, "unit": "%"},
      {"measurement": "Kp at 2 h", "setting": "[2]", "value": 16.4},
      {"measurement": "IC50", "setting": "[3]", "value": 0.378, "unit": "µM"},
      {"measurement": "inhibition", "setting": "[4]", "value": 45.6, "unit": "%"},
      {"measurement": "concentration at 4 h", "setting": "[5]", "value": 0.0037, "unit": "µg/mL"},
      {"measurement": "Kp at 0.5 h", "setting": "[6]", "value": 12.3},
      {"measurement": "inhibition in vivo at 10 mg/kg", "setting": "Rattus norvegicus [7]", "value": 47, "unit": "%"},
      {"measurement": "inhibition", "setting": "[8]", "value": -7, "unit": "%"},
      {"measurement": "Activity", "setting": "Salmonella typhimurium [9]", "value": 41},
      {"measurement": "inhibition", "setting": "[10]", "value": 93.6, "unit": "%"},
      {"measurement": "concentration at 1 h", "setting": "[11]", "value": 0.425, "unit": "µg/mL"},
      {"measurement": "AUC(0-inf)", "setting": "[12]", "value": 0.08, "unit": "µg·h/mL"},
      {"measurement": "half-life", "setting": "[13]", "value": 4.5, "unit": "h"},
      {"measurement": "Activity", "setting": "Salmonella typhimurium [14]", "value": 93},
      {"measurement": "inhibition", "setting": "[15]", "value": -1.2, "unit": "%"},
      {"measurement": "inhibition", "setting": "[16]", "value": -8, "unit": "%"},
      {"measurement": "half-life", "setting": "[17]", "value": 1, "unit": "h"},
      {"measurement": "inhibition", "setting": "[18]", "value": 0.8, "unit": "%"},
      {"measurement": "inhibition", "setting": "[19]", "value": -7.1, "unit": "%"},
      {"measurement": "inhibition", "setting": "[20]", "value": 9.3, "unit": "%"},
      {"measurement": "Cmax", "setting": "[21]", "value": 0.0485, "unit": "µg/mL"},
      {"measurement": "AUC", "setting": "[22]", "value": 0.061, "unit": "µg·h/mL"},
      {"measurement": "inhibition", "setting": "[23]", "value": -9.5, "unit": "%"},
      {"measurement": "Activity", "setting": "Salmonella typhimurium [24]", "value": 87},
      {"measurement": "survival at 336 h", "setting": "[25]", "value": 100, "unit": "%"},
      {"measurement": "inhibition", "setting": "[26]", "value": -1.1, "unit": "%"},
      {"measurement": "inhibition", "setting": "[27]", "value": 8.9, "unit": "%"},
      {"measurement": "concentration at 1 h", "setting": "[28]", "value": 0.0335, "unit": "µg/mL"},
      {"measurement": "inhibition", "setting": "[29]", "value": 2.6, "unit": "%"},
      {"measurement": "Activity", "setting": "Rattus norvegicus [30]", "value": "Non-toxic"},
      {"measurement": "Kp at 0.08 h", "setting": "[31]", "value": 23.1},
      {"measurement": "inhibition", "setting": "[32]", "value": -6.2, "unit": "%"}
    ]}
  ]
}
